Most compounds without a hit are left out; they make up all but 1.8% or so of the library.
MT1-MMP act inh = blocks activation of human MT1-MMP; P50281; HT1080 RFP-PRO-GFP cells, GFP/RFP ratio fluorescence, overnight; percent of plate control window, DMSO zero; GFP/RFP ratio change, % at 20 µM; actives 0.061% (n = 360,000);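 active = GFP/RFP ratio change of at least 30% with cell ATP level not reduced by more than half and red fluorescence within 50% of control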
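system = RFP-PRO-GFP reporter HT1080 cells | dosing = 20 µM single dose, 1% DMSO | timing = overnight cell settling, then overnight compound exposure, 37 °C, 5% CO2 | read-out basis = GFP/RFP fluorescence ratio | controls = DMSO and RFP-L50D-GFP cell wells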
MIN6 prolif = induces beta-cell replication in MIN6 cells. MIN6 cells proliferation, ATPlite luminescence, 48 h; cells starved in 0.2% serum; 100% = growth in 10% serum. proliferation, % at 10 µM. actives 0.29% (n = 330,000);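 active = compounds whose signal lies at least 3.5 SD above the mean of all wells on their plate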;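 note: 0% = DMSO-treated cells in low-serum medium and 100% = 10% serum control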
MsrA inhibitor = inhibitors of bovine MsrA; inhibition, % at 15.5 µM; AID 651718; purified bovine MsrA, absorbance read-out; actives 0.75% (n = 360,000);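 note: 0% = vehicle wells with enzyme and 100% = reference inhibitor wells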
DAGLB inh = blocks human DAGLB lipase activity; HEK293T DAGLB membrane lysate, EnzChek fluorogenic substrate; inhibition, % at 5.17 µM; actives 0.059% (n = 340,000); AID 504411; in the data active = inhibition above about 34%;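 note: 0% = enzyme with vehicle and 100% = wells lacking enzyme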
Target sequence (Q8NCG7 whole entry, looked up): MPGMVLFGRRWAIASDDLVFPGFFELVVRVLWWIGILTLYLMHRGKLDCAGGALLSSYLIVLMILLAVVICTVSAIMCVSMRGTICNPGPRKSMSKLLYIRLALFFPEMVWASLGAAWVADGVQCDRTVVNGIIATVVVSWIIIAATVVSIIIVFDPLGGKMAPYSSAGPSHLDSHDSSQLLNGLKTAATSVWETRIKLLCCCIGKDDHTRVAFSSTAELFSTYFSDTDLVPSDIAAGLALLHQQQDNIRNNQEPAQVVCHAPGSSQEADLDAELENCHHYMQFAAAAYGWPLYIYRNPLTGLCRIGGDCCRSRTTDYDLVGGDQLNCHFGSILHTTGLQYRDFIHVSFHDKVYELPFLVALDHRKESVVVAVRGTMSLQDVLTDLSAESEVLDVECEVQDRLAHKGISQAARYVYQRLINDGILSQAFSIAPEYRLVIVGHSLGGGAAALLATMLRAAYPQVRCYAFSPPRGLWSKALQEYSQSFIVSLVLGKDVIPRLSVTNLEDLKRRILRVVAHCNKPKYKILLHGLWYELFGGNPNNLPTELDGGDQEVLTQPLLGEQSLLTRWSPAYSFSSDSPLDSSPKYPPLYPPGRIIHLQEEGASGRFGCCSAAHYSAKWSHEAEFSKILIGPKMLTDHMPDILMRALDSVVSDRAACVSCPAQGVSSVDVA
SKN-1 inh = C. elegans SKN-1 inhibition; C. elegans VP596 Pgst-4::GFP/RFP ratio, acrylamide-induced, 24 h; inhibition, % at 21.8 µM; actives 0.49% (n = 360,000); AID 624304;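 active = interference check ratio from 0.5 to 1.5 plus GFP to RFP signal ratio inhibition reaching or exceeding a fixed threshold, cut at about 30% in these data, passing the limit was not always enough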
MsrA act = bovine methionine sulfoxide reductase A activation; purified bovine MsrA, absorbance read-out; activation, % at 10.6 µM; actives 0.3% (n = 360,000); AID 602163; in the data active = activation above about 7.5%;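 note: 0% = vehicle and 100% = reference activator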
MsrA conf = confirmation of bovine MsrA inhibitors. purified bovine MsrA, absorbance read-out. inhibition, % at 15.5 µM. actives 41% (n = 2,300). shares compounds with MsrA inhibitor;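 note: coupled to thioredoxin reductase with NADPH and selenocystamine and DMSO as substrate; 0% = vehicle only and 100% = full effect of reference inhibitor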
* = called active by the depositor. Cut-off read from the data, not from the text of the source, unless noted: active = inhibition above about 4.5%; inactive = the rest.

Screening O=[N+]([O-])c1ccc(Nc2ccccc2O)c([N+](=O)[O-])c1 returned MT1-MMP act inh -34, MsrA inhibitor 5.7*, DAGLB inh 14, SKN-1 inh 18, MsrA act -4 and MsrA conf 7.2*.
CCCCCCCCCCCCN1CCSCCS1(=O)=O was read as MsrA inhibitor 1.
Screening COc1cc(OC)c(OC)cc1/C=N/NC(=O)c1cnccn1 returned MT1-MMP act inh 1, MIN6 prolif 6, MsrA inhibitor 6.2*, DAGLB inh -3, SKN-1 inh 7, MsrA act -2 and MsrA conf 4.
For O=c1[nH]c(-[n+]2ccccc2)c(/C=N/NC([S-])=Nc2ccccc2)s1 the results were MT1-MMP act inh -106, MIN6 prolif -3, MsrA inhibitor 3, DAGLB inh -2, SKN-1 inh 0 and MsrA act -4.
`Cc1cc(C)c[n+](-c2[nH]c(=O)sc2/C=N/NC([S-])=Nc2ccccc2)c1` gave MT1-MMP act inh -84, MIN6 prolif 0, MsrA inhibitor 4.9*, DAGLB inh -1, SKN-1 inh -15, MsrA act -3 and MsrA conf 6.2*.
CC(C)CSc1nc(N2CCOCC2)c2c(c1C#N)CC(C)(C)SC2 was read as MT1-MMP act inh -2, MIN6 prolif -4, MsrA inhibitor 0, DAGLB inh -13, SKN-1 inh -27 and MsrA act -7.
Screening CSc1ccc(/C=N/Nc2nc(C)cc(=O)[nH]2)cc1 returned MT1-MMP act inh 0, MIN6 prolif -2, MsrA inhibitor 4.9*, DAGLB inh 2, SKN-1 inh 8, MsrA act -5 and MsrA conf 4.
`N#Cc1cccc(S(=O)(=O)N2CCN(c3ccnc4cc(Cl)ccc34)CC2)c1` gave MT1-MMP act inh -1, MIN6 prolif -3, MsrA inhibitor 0, DAGLB inh -2, SKN-1 inh 9 and MsrA act -2.
`COc1ccc(/C=C2\SC(=O)N(CCNC(=O)C3=COCCO3)C2=O)cc1` gave MT1-MMP act inh -7, MIN6 prolif -4, MsrA inhibitor 8.5*, DAGLB inh 2, SKN-1 inh 9, MsrA act -3 and MsrA conf 3.
`Cc1ccc(C(=O)c2ccccc2C(=O)OCC(=O)NCC2CCCO2)cc1` (stereo not drawn) gave MT1-MMP act inh -2, MIN6 prolif 0, MsrA inhibitor 1, DAGLB inh 0, SKN-1 inh 3 and MsrA act -1.
Screening O=c1ccn(Cc2ccccc2)c(SCc2ccccc2)n1 returned MT1-MMP act inh 5, MsrA inhibitor 0, DAGLB inh -2, SKN-1 inh 0 and MsrA act -3.
COc1ccc(Cn2c(=O)[nH]c3cc(C(=O)NCCc4ccc(S(N)(=O)=O)cc4)ccc3c2=O)cc1 was read as MT1-MMP act inh 3, MIN6 prolif -1, MsrA inhibitor 2, DAGLB inh 0, SKN-1 inh 13 and MsrA act -1.
For COC(=O)[C@]12C[C@H](CC(=O)NCc3cccc(C(F)(F)F)c3)C(=O)N(CCC3=CCCCC3)C1=C[C@H](C(C)(C)C)O[C@@H]2C the results were MsrA inhibitor 1.
`O=C(NC1CCCC1)C(c1ccncc1)N(C(=O)c1csnn1)C1CCCC1` (stereo not drawn) gave MT1-MMP act inh 0, MIN6 prolif 1, MsrA inhibitor -1, DAGLB inh 0, SKN-1 inh 11 and MsrA act -2.
`O=C(O)c1ccc(/C=N/NC(=S)NCCN2CCOCC2)cc1` gave MT1-MMP act inh -7, MIN6 prolif -2, MsrA inhibitor 6.1*, DAGLB inh -2, SKN-1 inh 4, MsrA act -12 and MsrA conf 2.
